{"data": "Results pooled from the literature", "target": "Mitogen-activated protein kinase kinase kinase 14 (MAP3K14, Homo sapiens, UniProt Q99558)", "note": "Protocols differ between the studies behind these lines."}
{"SMILES": "O=C(c1ccc(Nc2nccc(-c3cc4ccccc4s3)n2)cc1)N1CCC(N2CCCC2)CC1", "assay": "binding, competition with immobilised ligand", "setting": "1 µM", "remaining binding [%]": 59}
{"SMILES": "Nc1cnc(N2CCc3cc(S(=O)(=O)Nc4c(F)cc(Cl)cc4F)cc(N4CCCC4=O)c32)nc1", "assay": "cell-free assay, competition with immobilised ligand", "setting": "1 µM", "remaining binding [%]": 75}
{"SMILES": "CC1CCCN1c1nccc(-c2cnn3ncccc23)n1 (centres unmarked)", "assay": "binding, competition with immobilised ligand", "setting": "1 µM", "remaining binding [%]": 100}
{"SMILES": "CNCc1ccccc1-c1csc([C@@H](C)Nc2nc(C)nc3cc(OC)c(OC)cc23)c1", "assay": "cell-free assay, competition with immobilised ligand", "setting": "1 µM", "remaining binding [%]": 93}
{"SMILES": "c1cnn2ncc(-c3ccnc(N4CCC45COC5)n3)c2c1", "assay": "binding, competition with immobilised ligand", "setting": "1 µM", "remaining binding [%]": 44}
{"SMILES": "O=C(c1ccc(Nc2ncc(Cl)c(-c3ccc(Cl)s3)n2)cc1)N1CCC(N2CCCC2)CC1", "assay": "binding, competition with immobilised ligand", "setting": "1 µM", "remaining binding [%]": 22}
{"SMILES": "FC(F)(F)Oc1cccc(-c2cnc3ccc(-c4ccncc4)nn23)c1", "assay": "cell-free assay, competition with immobilised ligand", "setting": "5 µM", "remaining binding [%]": 37}
{"SMILES": "Cc1noc([C@H]2C[C@@H](c3ccc(C(F)(F)F)cc3)CN(C(=O)N3CCS(=O)(=O)C3)C2)n1", "assay": "cell-free assay, competition with immobilised ligand", "setting": "1 µM", "remaining binding [%]": 91}
{"SMILES": "CN(CCCC(F)(F)F)c1nccc(-c2cnn3ncccc23)n1", "assay": "binding, competition with immobilised ligand", "setting": "1 µM", "remaining binding [%]": 100}
{"SMILES": "c1cncc(-c2cccc(Nc3nccc(NC4CCCCC4)n3)c2)c1", "assay": "binding, competition with immobilised ligand", "setting": "10 µM", "remaining binding [%]": 96}
{"SMILES": "CN(C)c1nccc(-c2cnn3ncccc23)n1", "assay": "binding, competition with immobilised ligand", "setting": "1 µM", "remaining binding [%]": 74}
{"SMILES": "O=C(NS(=O)(=O)c1ccc(NCC2CCOCC2)c([N+](=O)[O-])c1)c1ccc(N2CCN(Cc3ccc(C(F)(F)F)cc3-c3ccc(Cl)cc3)CC2)cc1Oc1cnc2[nH]ccc2c1", "assay": "cell-free assay, competition with immobilised ligand", "setting": "1 µM", "remaining binding [%]": 65}
{"SMILES": "COc1ccnn2ncc(-c3ccnc(N(C)C)n3)c12", "assay": "binding", "setting": "1 µM", "remaining binding [%]": 78}
{"SMILES": "CCCCN(CCCC)C(=O)CN1C[C@H](c2cc(OC)c3c(c2)OCO3)[C@@H](C(=O)O)[C@@H]1CC(C)(C)CCC", "assay": "cell-free assay, competition with immobilised ligand", "setting": "1 µM", "remaining binding [%]": 100}
{"SMILES": "Cc1cnc(Nc2ccc(C(=O)N3CCC(N4CCCC4)CC3)cc2)nc1-c1cc2ccccc2s1", "assay": "binding, competition with immobilised ligand", "setting": "1 µM", "remaining binding [%]": 100}
{"SMILES": "N[C@@H]1CCN(c2nccc(-c3cnn4ncccc34)n2)C1", "assay": "binding", "setting": "1 µM", "remaining binding [%]": 91}
{"SMILES": "CN(c1ccnc(CNc2nc(Nc3ccc4c(c3)CC(=O)N4)ncc2C(F)(F)F)n1)S(C)(=O)=O", "assay": "cell-free assay, competition with immobilised ligand", "setting": "1 µM", "remaining binding [%]": 65}
{"SMILES": "O=C(Nc1c[nH]nc1C(=O)NC1CCNCC1)c1cc(F)cc(F)c1", "assay": "binding, competition with immobilised ligand", "setting": "1 µM", "remaining binding [%]": 100}
{"SMILES": "COc1cnc(Nc2cccc(S(N)(=O)=O)c2)nc1N1CCN(c2ccccc2)C(=O)C1", "assay": "binding, competition with immobilised ligand", "setting": "1 µM", "remaining binding [%]": 89}
{"SMILES": "Nc1ncc2c(n1)-c1c([nH]c3ccc(C#CC4CC4)cc13)CCCC2", "assay": "binding, competition with immobilised ligand", "setting": "1 µM", "remaining binding [%]": 73}
